The nature of data set [1]: Equilibrium association constant interacting with unilamellar vesicles of negatively charged DMPG in PBS buffer at pH of 7.4 and 37 degrees celsius. In kind it is ADME. As to conditions: pH 7.4. An outline of the steps: (§1)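 Fluorescence anisotropy titration of 1 uM total drug with small unilamellar vesicles (DMPC or DMPG) in PBS, pH 7.4, 37 °C. SUVs were sonicated from 10 mg/mL lipid stocks and annealed 30 min at 37 °C; DMPG pH was readjusted to 7.4. Readings were taken about 0.5–1 min after mixing. K came from least-squares slopes of double-reciprocal plots (1/bound fraction vs 1/[lipid]).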

Data set [2] in a line: % lactone at different intervals of time in PBS suspension. In kind it is ADME. As to conditions: buffer. An outline of the steps:
(§2)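 Lactone-ring hydrolysis of 1 uM drug at 37 °C and pH 7.4, incubated in PBS, in PBS containing physiologically relevant HSA or albumin-free red blood cells, or in whole human blood. Isocratic acetonitrile/2% triethylamine acetate (pH 5.5) at 1 mL/min; lactone eluted near 7.0 min, carboxylate near 2.0 min.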

The next data set is filed under the species Homo sapiens. The data set can be described thus: % lactone at different intervals of time in human blood. In kind it is ADME, organism-based. Summed up:
as §2

A short description of data set [3]: Half life for of compound in PBS with RBC suspension. In kind it is ADME. As to conditions: RBC (red blood cell) suspension in PBS. Summed up: as §2
Data set [4] can be described thus: Half life of compound in PBS suspension. In kind it is ADME. An outline of the steps:
as §2

Data set [5] in a line: % lactone at different intervals of time in PBS with RBC suspension. In kind it is ADME. As to conditions: erythrocytes. An outline of the steps: as §2
The nature of data set [6]: Half life of compound in PBS with HSA suspension. In kind it is ADME. As to conditions: human, HSA (human serum albumin) in PBS. An outline of the steps:
as §2

Data set [7] is described as follows: % lactone at different intervals of time in PBS with HSA suspension. In kind it is ADME. As to conditions: human, buffer. An outline of the steps: as §2
Data set [8] in a line: Equilibrium association constant interacting with unilamellar vesicles of electroneutral in PBS buffer at pH 7.4. In kind it is ADME. An outline of the steps:
as §1

Data set [9] in a line: Half life in human blood. In kind it is ADME, organism-based. As to conditions: whole blood. Summed up:
as §2

The test system of another data set is Tumor Cell line. The data set can be described thus: Mean GI50 against variety of human tumor cell lines. In kind it is functional. Summed up:
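NCI tumour cell panel: 5000–40 000 cells/well preincubated 24 h at 37 °C, then exposed 48 h (5% CO2) to five 10-fold dilutions from DMSO stocks. Highest well concentration in routine testing was 10^-4 M. Growth was read by sulforhodamine B protein staining.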

Data set [10] has as its system U-87 MG. Put plainly: Inhibition of tumor growth at day 28 postimplantation after administration of 3 mg/kg/day in nude mouse U87 glioma subcutaneous model system. As to conditions: sc, 672 h. In kind it is functional, U-87MG ATCC.
Data set [11] relates to U-87 MG. The data set can be described thus: Inhibition of tumor growth at day 28 postimplantation after administration of 10 mg/kg/day in nude mouse U87 glioma subcutaneous model system. In kind it is functional, U-87MG ATCC. As to conditions: sc, 672 h.
Data set [12] can be described thus: Inhibition against MDA-MB-435 S human breast cancer cells in the absence of albumin. In kind it is functional, cell-based. An outline of the steps: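 Read-out was sulforhodamine B, which stains protein in cells and cell fragments still attached to the dish bottom, including dying or dead attached cells. IC50 was derived from the cell survival profiles.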

Data set [13] deals with MDA-MB-435. The data set can be described thus: Inhibition against MDA-MB-435 human breast cancer cells in the absence of HSA. In kind it is functional, cell-based. Summed up:
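MDA-MB-435 S human breast cancer cells exposed to drug with or without added HSA. Viability was read after a 3-day growth assay by sulforhodamine B staining of protein remaining attached to the dish.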

The test system of data set [14] is MDA-MB-435. The data set can be described thus: Inhibition against MDA-MB-435 human breast cancer cells in the presence of 1 mg/mL HSA.

Where only a bound is given, the exact number is not on record here.

The half-life is the time needed for the level to fall by half in the phase considered. Low values mean fast loss, high ones slow loss. What is called GI50 is the concentration that inhibits growth by half. A word on the inhibition in vivo: it is the drop in the measured response relative to a control, in per cent. As usually defined, the IC50 is the concentration that inhibits the measured activity by half.

With `CC[C@@]1(O)C(=O)OCc2c1cc1n(c2=O)Cc2c-1nc1ccccc1c2[Si](C)(C)CCCCl`, the KDMPG in data set [1] worked out at 2500 M⁻¹. Moreover, the Lactone in data set [2] is recorded as 12%; in the data set filed under Homo sapiens, 2.2%; in [5], 43.4%; in [7] it was 2.7%. Also, the half-life in data set [3] is 59.7 min; in data set [4] it was 23.3 min; in [6], 16 min; in data set [9], 85.6 min. In addition, the KDMPC in data set [8] stood at 2800 M⁻¹.
`CC[C@@]1(O)C(=O)OCc2c1cc1n(c2=O)Cc2c-1nc1ccc(O)cc1c2[Si](C)(C)CCCCl` showed a KDMPG in data set [1] of 1200 M⁻¹. In addition, the Lactone in [2] amounted to 11.3%; in the data set filed under Homo sapiens it was 17.8%; in data set [5], 50.2%; in data set [7], 17.2%. For the same compound, the half-life in [3] was found to be 67.7 min; in data set [4], 29.5 min; in data set [6], 48 min; in data set [9], 65.3 min. The compound further displayed a KDMPC in [8] of 2200 M⁻¹.
For the compound `CC[C@@]1(O)C(=O)OCc2c1cc1n(c2=O)Cc2c-1nc1ccccc1c2[Si](C)(C)C(C)(C)C`, the KDMPG in data set [1] amounted to 16000 M⁻¹. Also, the Lactone in data set [2] is 12.2%; in the data set listed under Homo sapiens, 1%; in [5], 59.4%; in data set [7], 0.1%. The half-life was found to be 79.4 min in data set [3], 27.9 min in data set [4], 46.3 min in data set [6] and 71 min in data set [9]. In data set [8], the KDMPC was found to be 15500 M⁻¹.
In turn, `CCc1c2c(nc3ccc(O)cc13)-c1cc3c(c(=O)n1C2)COC(=O)[C@]3(O)CC` [7-ETHYL-10-HYDROXYCAMPTOTHECIN] came in with a KDMPG in data set [1] of 160 M⁻¹. The Lactone in [2] is recorded as 15.3%; in the data set filed under Homo sapiens, 19.5%; in data set [5], 37.5%. For the same compound, the half-life amounted to 24.4 min in [3], 20.9 min in data set [4], 36.1 min in [6] and 32 min in data set [9]. This compound also had a KDMPC in [8] of 260 M⁻¹.
Regarding `CC[C@@]1(O)C(=O)OCc2c1cc1n(c2=O)Cc2c-1nc1ccc(O)cc1c2[Si](C)(C)C(C)(C)C` [AR-67], the KDMPG in [1] turned out to be 2800 M⁻¹. Moreover, growth in the data set on Tumor Cell line was halved (GI50) at 21 nM. Also, the Lactone was found to be 10.2% in data set [2], 30.5% in the data set filed under Homo sapiens, 41.4% in data set [5] and 10.5% in data set [7]. Further, the half-life was determined as 51.4 min in data set [3] (human), 31.8 min in data set [4] and 119 min in data set [6]. Further, in the data set on U-87 MG [10], the inhibition in vivo at 3 mg/kg/day is 61%. The same compound yielded a KDMPC in [8] of 2500 M⁻¹. The inhibition in vivo at 10 mg/kg/day with U-87 MG [11] stood at 73%. Moreover, the IC50 in data set [12] was found to be 14 nM.
Regarding `CC[C@@]1(O)C(=O)OCc2c1cc1n(c2=O)Cc2cc3ccccc3nc2-1` [CAMPTOTHECIN], the KDMPG in [1] was 100 M⁻¹. Further, the results for the IC50 with MDA-MB-435 [13] and with MDA-MB-435 [14] were 15 nM and 375 nM, respectively. In addition, growth in the data set on Tumor Cell line was halved (GI50) at 44 nM. Further, the Lactone is 17% in data set [2], 5.3% in the data set filed under Homo sapiens, 34.6% in data set [5] and less than 0.5% in data set [7]. Also, the figures for the half-life in data set [3] and in [6] were 30.8 min and 11.9 min, respectively. This compound also showed a KDMPC in data set [8] of 100 M⁻¹.
On to `CC[C@@]1(O)C(=O)OCc2c1cc1n(c2=O)Cc2cc3cc(O)ccc3nc2-1` [HYDROXYCAMPTOTHECIN], for which the GI50 in the data set on Tumor Cell line was 36 nM. This counts as double-digit nanomolar.
For `CC[C@@]1(O)C(=O)OCc2c1cc1n(c2=O)Cc2cc3c(CN(C)C)c(O)ccc3nc2-1` [TOPOTECAN], the KDMPG in data set [1] amounted to 50 M⁻¹. The compound also displayed a KDMPC in data set [8] of 10 M⁻¹.

For the origin of these results see ChEMBL document CHEMBL1133088 (J Med Chem, 2000).
